We go through three compounds from ChEMBL document CHEMBL1133729, “Design, synthesis, and structure-activity relationships of phthalimide-phenylpiperazines: a novel series of potent and selective alpha(1)(a)-adrenergic receptor antagonists” (J Med Chem, 2000).

Broadly, the Ki is the equilibrium dissociation constant of an inhibitor or competing ligand from its target. The inhibition is the change of the read-out against control, counted positive when it falls.

Assay [1] deals with Alpha-2A adrenergic receptor (Homo sapiens, UniProt P08913). As to the kind of experiment: Binding affinity towards recombinant human alpha-2A adrenergic receptor was determined using [3H]MK-912 as radioligand. The gist of the method: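 Membranes from CHO cells expressing recombinant human α2a receptor; competition with [3H]MK912, 60 min at 25 °C, in 50 mM Tris-HCl/150 mM NaCl/5 mM EDTA pH 7.4. Nonspecific binding defined with 10 μM WB4101. Filtration, washing, scintillation counting. IC50 by nonlinear regression, Ki via Cheng–Prusoff; mean ± SEM of three independent experiments.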
Alpha-2A adrenergic receptor, sequence (P08913 whole entry): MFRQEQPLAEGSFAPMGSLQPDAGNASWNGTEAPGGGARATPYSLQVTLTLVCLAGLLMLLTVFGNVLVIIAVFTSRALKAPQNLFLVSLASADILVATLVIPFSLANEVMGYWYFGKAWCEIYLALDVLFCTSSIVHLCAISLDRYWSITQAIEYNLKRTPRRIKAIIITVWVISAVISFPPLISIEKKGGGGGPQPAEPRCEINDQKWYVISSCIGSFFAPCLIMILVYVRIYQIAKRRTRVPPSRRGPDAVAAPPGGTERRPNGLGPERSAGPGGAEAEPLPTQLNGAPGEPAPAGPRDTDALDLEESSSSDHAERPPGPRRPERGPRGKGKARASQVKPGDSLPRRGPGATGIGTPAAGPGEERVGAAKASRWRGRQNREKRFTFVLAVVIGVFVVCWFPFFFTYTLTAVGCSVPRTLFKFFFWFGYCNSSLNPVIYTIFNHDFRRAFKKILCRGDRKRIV

Assay [2] has as its target T1, D(4) dopamine receptor (Homo sapiens) (UniProt P21917).
T1 sequence (whole entry): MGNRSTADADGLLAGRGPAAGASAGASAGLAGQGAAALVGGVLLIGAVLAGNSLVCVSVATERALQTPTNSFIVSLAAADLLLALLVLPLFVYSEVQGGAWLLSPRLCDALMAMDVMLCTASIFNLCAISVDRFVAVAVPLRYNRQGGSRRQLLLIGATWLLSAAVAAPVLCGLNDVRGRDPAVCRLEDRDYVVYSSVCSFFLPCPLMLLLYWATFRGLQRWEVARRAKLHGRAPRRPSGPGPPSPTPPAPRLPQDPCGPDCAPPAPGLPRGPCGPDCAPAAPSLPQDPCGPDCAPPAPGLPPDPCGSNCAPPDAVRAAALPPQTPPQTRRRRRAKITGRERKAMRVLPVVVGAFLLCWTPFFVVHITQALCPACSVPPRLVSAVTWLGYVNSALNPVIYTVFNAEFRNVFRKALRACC
As to the kind of experiment: Compound at 1 uM was tested for the inhibition of radioligand [3H]spiperone binding to recombinant human Dopamine receptor D4. The gist of the method:
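Recombinant human D4.7 in CHO cell membranes; [3H]spiperone for 120 min at 25 °C, pH 7.4 Tris-HCl/NaCl/EDTA; haloperidol (10 μM) for nonspecific binding. Compound at 1 μM, percent inhibition determined in duplicate; filtration, scintillation counting.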

For assay [3], the target named is 5-hydroxytryptamine receptor 1A (Homo sapiens, UniProt P08908). As to the kind of experiment: Binding affinity towards recombinant human 5-hydroxytryptamine 1A receptor was determined using [3H]8-OH-DPAT as radioligand. A digest of the protocol:
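Human 5-HT1A receptor expressed in CHO cells, membranes used. [3H]8-OH-DPAT, 60 min at 25 °C in Tris-HCl/NaCl/EDTA buffer, pH 7.4. Metergoline (10 μM) gave nonspecific binding. Filtered, scintillation counted. Ki from IC50 (nonlinear regression) by Cheng–Prusoff, mean ± SEM of three independent experiments.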

The target in assay [4] is Voltage-gated L-type calcium channel (Rattus norvegicus, UniProt P22002+Q02485+P27732). As to the kind of experiment: Inhibition of [3H]nitrendipine binding to phenylalkylamine-sensitive [Ca2+] L-type channels in rat cerebral cortex. The class given is tissue-based.
For a further assay, the target named is Histamine H1 receptor (Cavia porcellus, UniProt P31389). As to the kind of experiment: Binding affinity towards histamine H1 receptor was determined in guinea pig brain using [3H]pyrilamine as radioligand. A digest of the protocol:
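Guinea pig brain membranes as source of central H1 receptors; [3H]pyrilamine, 25 °C for 60 min in 50 mM Tris-HCl, 150 mM NaCl, 5 mM EDTA, pH 7.4; nonspecific binding with 1 μM pyrilamine. Filtration, scintillation counting. Ki by Cheng–Prusoff from fitted IC50, mean ± SEM of three experiments.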

5-hydroxytryptamine receptor 1A, sequence (P08908 whole entry): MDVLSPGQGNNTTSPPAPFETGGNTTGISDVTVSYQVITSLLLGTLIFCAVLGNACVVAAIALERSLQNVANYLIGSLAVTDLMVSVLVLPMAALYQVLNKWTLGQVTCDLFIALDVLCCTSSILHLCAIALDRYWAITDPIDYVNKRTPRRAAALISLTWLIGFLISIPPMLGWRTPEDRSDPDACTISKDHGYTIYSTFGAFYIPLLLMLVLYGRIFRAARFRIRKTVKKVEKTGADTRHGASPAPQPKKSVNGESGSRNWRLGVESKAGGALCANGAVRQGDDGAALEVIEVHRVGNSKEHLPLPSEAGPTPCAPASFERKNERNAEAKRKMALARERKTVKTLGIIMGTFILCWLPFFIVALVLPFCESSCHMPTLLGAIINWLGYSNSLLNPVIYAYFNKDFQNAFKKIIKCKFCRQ
Histamine H1 receptor, sequence (P31389 whole entry): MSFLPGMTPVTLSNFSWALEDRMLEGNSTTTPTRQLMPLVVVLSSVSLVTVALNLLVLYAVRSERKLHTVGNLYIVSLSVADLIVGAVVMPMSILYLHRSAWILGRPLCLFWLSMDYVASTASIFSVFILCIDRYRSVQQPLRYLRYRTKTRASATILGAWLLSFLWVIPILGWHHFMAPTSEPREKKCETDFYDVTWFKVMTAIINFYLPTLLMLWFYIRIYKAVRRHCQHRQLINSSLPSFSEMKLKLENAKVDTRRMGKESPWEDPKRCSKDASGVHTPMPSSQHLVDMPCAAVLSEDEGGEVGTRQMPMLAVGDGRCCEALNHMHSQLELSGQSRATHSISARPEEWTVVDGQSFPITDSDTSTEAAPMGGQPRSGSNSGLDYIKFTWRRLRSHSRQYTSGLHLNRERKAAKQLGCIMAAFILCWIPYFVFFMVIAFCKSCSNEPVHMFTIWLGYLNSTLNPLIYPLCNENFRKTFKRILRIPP

As to `CCOc1ccccc1OCCN[C@H](C)Cc1ccc(OC)c(S(N)(=O)=O)c1` [TAMSULOSIN], the inhibition constant (Ki) in assay [1] is 63 nM.

For `Cc1ccc(N2C(=O)c3ccc(C(=O)NC[C@H](O)CN4CCN(c5ccccc5OC(C)C)CC4)cc3C2=O)cc1`, in assay [2], the inhibition amounted to 50%.

As for `CC(C)Oc1ccccc1N1CCN(C[C@@H](O)CNC(=O)c2ccc3c(c2)C(=O)N(c2ccc(N(C)C)cc2)C3=O)CC1`, the Ki in assay [3] turned out to be 15 nM; in assay [4], 760 nM; on Histamine H1 receptor, 38 nM.
